Measurements: the M2OR odorant receptor database

How the values were obtained:
Conditions in all cases: stereoisomer not certain
[1] = target: OR4K17 (Homo sapiens) (UniProt Q8NGC6)
In short: (§1)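 Transient luciferase assays in mammalian cell lines were common, though methods varied by source. The values come from published papers and their supplementary material, with extra details from the original authors when needed. Responsive refers to a measured signal the original authors judged statistically different from baseline, and non-responsive (inactive) to the remainder.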

[2] = target: OR4K2 (Homo sapiens) (UniProt Q8NGD2)
In short: as §1

[3] = target: OR4K3 (Homo sapiens) (UniProt Q96R72)
In short: as §1

[4] = target: OR4K5 (Homo sapiens) (UniProt Q8NGD3)
In short: as §1

[5] = target: OR4L1 (Homo sapiens) (UniProt Q8NH43)
In short: as §1

[6] = target: OR4M1 (Homo sapiens) (UniProt Q8NGD0)
In short: as §1

[7] = tested on: OR4K2
In short: as §1

[8] = tested on: OR4KF
In short: as §1

[9] = tested on: OR4KH
In short: as §1

[10] = tested on: OR4L1
In short: as §1

Measured: odorant receptor agonist call;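 note: active if original authors judged signal statistically different from baseline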

Sequence of OR4K2 (Homo sapiens) (Q8NGD2 whole entry): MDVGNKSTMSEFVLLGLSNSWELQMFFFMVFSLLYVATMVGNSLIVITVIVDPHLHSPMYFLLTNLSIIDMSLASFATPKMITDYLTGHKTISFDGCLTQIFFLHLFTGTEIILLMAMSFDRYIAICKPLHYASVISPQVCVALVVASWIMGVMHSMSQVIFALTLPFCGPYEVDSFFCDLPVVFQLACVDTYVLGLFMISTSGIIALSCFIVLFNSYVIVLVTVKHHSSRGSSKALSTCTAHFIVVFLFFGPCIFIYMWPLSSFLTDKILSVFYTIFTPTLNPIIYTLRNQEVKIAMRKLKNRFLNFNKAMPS
Sequence of OR4L1 (Homo sapiens) (Q8NH43 whole entry): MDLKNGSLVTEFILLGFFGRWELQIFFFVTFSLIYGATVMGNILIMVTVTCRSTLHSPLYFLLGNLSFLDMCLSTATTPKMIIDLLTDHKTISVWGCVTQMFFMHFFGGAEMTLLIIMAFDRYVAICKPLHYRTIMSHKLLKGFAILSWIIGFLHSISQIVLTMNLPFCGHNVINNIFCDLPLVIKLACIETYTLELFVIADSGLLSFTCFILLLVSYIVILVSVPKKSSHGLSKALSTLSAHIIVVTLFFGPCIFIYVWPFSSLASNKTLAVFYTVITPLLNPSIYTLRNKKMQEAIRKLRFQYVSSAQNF
Sequence of OR4M1 (Homo sapiens) (Q8NGD0 whole entry): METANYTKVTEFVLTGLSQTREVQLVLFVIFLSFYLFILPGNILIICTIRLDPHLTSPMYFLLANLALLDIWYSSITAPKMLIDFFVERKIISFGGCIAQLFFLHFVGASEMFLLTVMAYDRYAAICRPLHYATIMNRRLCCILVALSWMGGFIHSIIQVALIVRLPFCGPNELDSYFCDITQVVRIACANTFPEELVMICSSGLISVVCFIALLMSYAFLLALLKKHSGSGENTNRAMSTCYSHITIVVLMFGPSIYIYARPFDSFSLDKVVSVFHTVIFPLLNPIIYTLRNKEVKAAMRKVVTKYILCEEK
Sequence of OR4K5 (Homo sapiens) (Q8NGD3 whole entry): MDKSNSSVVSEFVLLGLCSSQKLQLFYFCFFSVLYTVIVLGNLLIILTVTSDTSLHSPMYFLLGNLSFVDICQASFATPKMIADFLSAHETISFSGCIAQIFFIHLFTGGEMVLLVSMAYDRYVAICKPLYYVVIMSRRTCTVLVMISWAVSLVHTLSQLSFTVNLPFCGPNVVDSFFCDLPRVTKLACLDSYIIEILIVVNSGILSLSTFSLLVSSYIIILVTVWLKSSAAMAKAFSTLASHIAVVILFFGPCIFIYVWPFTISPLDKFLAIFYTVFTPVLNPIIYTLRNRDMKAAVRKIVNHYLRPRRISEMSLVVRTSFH
Sequence of OR4K2 (as listed by the source): as the sequence (Q8NGD2 whole entry) above, with N307I counted along it
Sequence of OR4KH (as listed by the source): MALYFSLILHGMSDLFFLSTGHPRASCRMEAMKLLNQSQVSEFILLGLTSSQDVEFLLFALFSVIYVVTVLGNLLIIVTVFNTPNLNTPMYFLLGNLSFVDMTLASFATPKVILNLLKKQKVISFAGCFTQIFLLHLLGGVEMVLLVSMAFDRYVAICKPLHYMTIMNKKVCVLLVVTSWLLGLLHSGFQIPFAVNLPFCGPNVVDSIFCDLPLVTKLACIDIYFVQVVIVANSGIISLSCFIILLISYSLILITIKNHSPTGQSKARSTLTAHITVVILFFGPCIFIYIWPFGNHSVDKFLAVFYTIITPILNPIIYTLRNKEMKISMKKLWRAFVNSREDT
Sequence of OR4K17 (Homo sapiens) (Q8NGC6 as listed by the source): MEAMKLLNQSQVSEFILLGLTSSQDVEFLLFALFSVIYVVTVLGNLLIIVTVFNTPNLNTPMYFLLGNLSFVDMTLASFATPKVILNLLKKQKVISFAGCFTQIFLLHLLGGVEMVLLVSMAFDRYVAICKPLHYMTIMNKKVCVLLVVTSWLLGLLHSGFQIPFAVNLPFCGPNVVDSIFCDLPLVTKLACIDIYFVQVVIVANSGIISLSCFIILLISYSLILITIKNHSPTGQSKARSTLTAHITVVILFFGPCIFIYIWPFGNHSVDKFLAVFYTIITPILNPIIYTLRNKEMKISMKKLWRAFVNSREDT
Sequence of OR4KF (as listed by the source): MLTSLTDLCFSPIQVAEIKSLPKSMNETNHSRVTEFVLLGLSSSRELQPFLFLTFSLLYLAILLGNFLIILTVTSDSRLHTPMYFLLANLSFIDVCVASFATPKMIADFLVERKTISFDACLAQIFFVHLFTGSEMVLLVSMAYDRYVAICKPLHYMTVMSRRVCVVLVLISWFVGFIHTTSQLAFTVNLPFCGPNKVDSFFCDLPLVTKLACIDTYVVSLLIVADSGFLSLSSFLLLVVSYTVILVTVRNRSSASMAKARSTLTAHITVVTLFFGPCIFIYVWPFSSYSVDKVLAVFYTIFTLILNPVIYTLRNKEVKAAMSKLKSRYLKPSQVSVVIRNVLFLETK
Sequence of OR4L1 (as listed by the source): as the sequence (Q8NH43 whole entry) above, with R52S counted along it
Sequence of OR4K3 (Homo sapiens) (Q96R72 whole entry): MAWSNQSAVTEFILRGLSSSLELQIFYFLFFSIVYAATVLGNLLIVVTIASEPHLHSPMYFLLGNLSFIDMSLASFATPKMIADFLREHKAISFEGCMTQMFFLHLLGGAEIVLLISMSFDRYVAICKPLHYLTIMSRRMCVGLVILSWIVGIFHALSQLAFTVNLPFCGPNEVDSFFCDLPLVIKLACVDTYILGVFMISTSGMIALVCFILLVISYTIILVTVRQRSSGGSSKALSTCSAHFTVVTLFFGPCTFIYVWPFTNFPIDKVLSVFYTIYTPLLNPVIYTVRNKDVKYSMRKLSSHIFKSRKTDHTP

Cc1c([N+](=O)[O-])c(C)c([N+](=O)[O-])c(C(C)(C)C)c1[N+](=O)[O-]
inactive: [1] | [2] | [3] | [4] | [5] | [6]

C=CCOC(=O)Cc1ccccc1
not listed: [1] | [3]
inactive: all other assays above
